ChEMBL document CHEMBL2321795, “Solubility-driven optimization of (pyridin-3-yl) benzoxazinyl-oxazolidinones leading to a promising antibacterial agent” (J Med Chem, 2013)
In brackets after ≈: the same amount, converted by molar mass.

Assays:
Enterococcus faecalis [1] = experiment: Antibacterial activity against Enterococcus faecalis after 16 hrs by NCCLS agar dilution method; assay type: functional
In short: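 Agar dilution MIC per NCCLS, 6 E. faecalis strains. Stock was 320 μg/mL in 50% water/DMSO, serially 2-fold diluted in sterile water, then 10-fold into Mueller–Hinton agar to give 16–0.03125 μg/mL final. Inocula came from MH broth cultures grown 8 h at 35 °C, adjusted to 0.5 McFarland and spotted by multipoint inoculator. Plates were read after 16 h at 35 °C.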

Staphylococcus aureus [2] = experiment: Antibacterial activity against linezolid-resistant Staphylococcus aureus after 16 hrs by NCCLS agar dilution method; assay type: functional
In short: (§1)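 Agar dilution MIC. Stocks were 320 μg/mL in 50% aqueous DMSO, 2-fold serially diluted in sterile water, then diluted 10-fold into Mueller–Hinton agar to give 16–0.03125 μg/mL final. Organisms were grown in MH broth at 35 °C for 8 h and adjusted to 0.5 McFarland. They were spotted onto drug-containing plates with a multipoint inoculator and incubated at 35 °C for 16 h. Linezolid was the positive control.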

[3] = tested on: Staphylococcus epidermidis; experiment: Antibacterial activity against linezolid-resistant Staphylococcus epidermidis after 16 hrs by NCCLS agar dilution method; assay type: functional; in short: as §1
[4] = tested on: Staphylococcus epidermidis; experiment: Antibacterial activity against methicillin-sensitive Staphylococcus epidermidis after 16 hrs by NCCLS agar dilution method; assay type: functional; in short: as §1
Staphylococcus aureus [5] = experiment: Antibacterial activity against methicillin-resistant Staphylococcus aureus after 16 hrs by NCCLS agar dilution method; assay type: functional; in short: as §1
Enterococcus faecium = experiment: Antibacterial activity against linezolid-resistant Enterococcus faecium after 16 hrs by NCCLS agar dilution method; assay type: functional; in short: as §1
Streptococcus pneumoniae = experiment: Antibacterial activity against penicillin-resistant Streptococcus pneumoniae after 16 hrs by NCCLS agar dilution method; assay type: functional; in short: as §1
Staphylococcus aureus [6] = experiment: Antibacterial activity against Staphylococcus aureus ATCC 29213 after 16 hrs by NCCLS agar dilution method; assay type: functional; conditions: ATCC 29213, 16 h; in short: as §1
Staphylococcus aureus [7] = experiment: Antibacterial activity against methicillin-sensitive Staphylococcus aureus after 16 hrs by NCCLS agar dilution method; assay type: functional; in short: as §1
[8] = tested on: Staphylococcus epidermidis; experiment: Antibacterial activity against methicillin-resistant Staphylococcus epidermidis after 16 hrs by NCCLS agar dilution method; assay type: functional; in short: as §1
Enterococcus faecalis [9] = experiment: Antibacterial activity against linezolid-resistant Enterococcus faecalis after 16 hrs by NCCLS agar dilution method; assay type: functional; in short: as §1
[10] = Cmax in Sprague-Dawley rat at 10 mg/kg, po by LC-MS analysis; assay type: ADME, organism-based; design: dose 10 mg/kg, route oral; conditions: in vivo
In short: (§2)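 Rats were dosed orally or by intravenous injection. For prodrugs, all parameters were based on the active parent antibacterial detected in plasma, and each prodrug dose was also given as an equivalent parent dose. Parameters were Cmax, Tmax, elimination T1/2, AUC from the concentration–time curve, clearance and oral bioavailability F.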

[11] = Oral bioavailability in Sprague-Dawley rat at 10 mg/kg; assay type: ADME, organism-based; conditions: Sprague-Dawley, in vivo; in short: as §2
[12] = AUC in Sprague-Dawley rat at 10 mg/kg, iv by LC-MS analysis; assay type: ADME, organism-based; design: dose 10 mg/kg, route intravenous; conditions: plasma
In short: (§3)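 Rats dosed orally or by intravenous injection. AUC is the area under the plasma concentration–time curve. For the prodrug entries, all PK values were based on the amount of the active parent antibacterial detected, not the administered prodrug.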

[13] = Elimination half life in Sprague-Dawley rat at 10 mg/kg, po by LC-MS analysis; assay type: ADME, organism-based; design: dose 10 mg/kg, route oral; conditions: in vivo, read-out: beta t1/2 (converted); in short: as §2
[14] = AUC in Sprague-Dawley rat at 10 mg/kg, po by LC-MS analysis; assay type: ADME, organism-based, Plasma; design: dose 10 mg/kg, route oral; conditions: Sprague-Dawley, plasma; in short: as §2
[15] = Elimination half life in Sprague-Dawley rat at 10 mg/kg, iv by LC-MS analysis; assay type: ADME, organism-based; design: dose 10 mg/kg, route intravenous; conditions: in vivo, read-out: beta t1/2 (converted); in short: as §2
[16] = Tmax in Sprague-Dawley rat at 10 mg/kg, po by LC-MS analysis; assay type: ADME, organism-based; design: dose 10 mg/kg, route oral; conditions: in vivo; in short: as §2
[17] = Clearance in Sprague-Dawley rat at 10 mg/kg, iv by LC-MS analysis; assay type: ADME, organism-based; design: dose 10 mg/kg, route intravenous; conditions: in vivo; in short: as §2
[18] = Oral bioavailability in Sprague-Dawley rat at 15 mg/kg; assay type: ADME, organism-based; conditions: in vivo; in short: as §2
[19] = Elimination half life in Sprague-Dawley rat at 15 mg/kg, po by LC-MS analysis; assay type: ADME, organism-based; design: dose 15 mg/kg, route oral; conditions: in vivo, read-out: beta t1/2 (converted); in short: as §2
[20] = Tmax in Sprague-Dawley rat at 15 mg/kg, po by LC-MS analysis; assay type: ADME, organism-based; design: dose 15 mg/kg, route oral; conditions: in vivo; in short: as §2
[21] = AUC in Sprague-Dawley rat at 15 mg/kg, po by LC-MS analysis; assay type: ADME, organism-based; design: dose 15 mg/kg, route oral; conditions: plasma; in short: as §3
[22] = Cmax in Sprague-Dawley rat at 15 mg/kg, po by LC-MS analysis; assay type: ADME, organism-based; design: dose 15 mg/kg, route oral; conditions: in vivo; in short: as §2
[23] = Aqueous solubility of the compound; conditions: aqueous (not further specified)
[24] = Tmax in Sprague-Dawley rat at 50 mg/kg, po by LC-MS analysis; assay type: ADME, organism-based; design: dose 50 mg/kg, route oral; conditions: in vivo; in short: as §2
[25] = Cmax in Sprague-Dawley rat at 50 mg/kg, po by LC-MS analysis; assay type: ADME, organism-based; design: dose 50 mg/kg, route oral; conditions: in vivo; in short: as §2
[26] = AUC in Sprague-Dawley rat at 50 mg/kg, po by LC-MS analysis; assay type: ADME, organism-based; design: dose 50 mg/kg, route oral; conditions: plasma; in short: as §2
[27] = Elimination half life in Sprague-Dawley rat at 50 mg/kg, po by LC-MS analysis; assay type: ADME, organism-based; design: dose 50 mg/kg, route oral; conditions: in vivo, read-out: beta t1/2 (converted); in short: as §2
Staphylococcus aureus [28] = experiment: Antibacterial activity against methicillin-resistant Staphylococcus aureus ATCC 33591 infected in po dosed systemic infection mouse model administered 1 hr post infection measured after 24 hrs; assay type: functional; conditions: ATCC 33591, po
In short: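 Female ICR mice, 23–25 g, made neutropenic with cyclophosphamide ip, 150 mg/kg 4 days and 100 mg/kg 2 days before infection. Infected ip with about 0.5 mL of 10⁶ CFU/mL MRSA. Oral dosing 1 h post-infection at 5, 10, 20 and 40 mg/kg, with linezolid as control. ED₅₀ (dose treating 50% of infections) by Reed–Muench and Hill equation, 24 h after treatment.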

[29] = Mean resident time in Staphylococcus aureus systemic infection mouse model at 2.5 to 20 mg/kg, iv; assay type: ADME, organism-based; design: dose 2.5-20 mg/kg, route intravenous; conditions: in vivo
Staphylococcus aureus [30] = experiment: Antibacterial activity against methicillin-sensitive Staphylococcus aureus ATCC 19636 infected in po dosed systemic infection mouse model administered 1 hr post infection measured after 48 hrs; assay type: functional; conditions: ATCC 19636, po
In short: (§4)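 Female ICR mice weighing 20–22 g, six per group, received 0.5 mL of 10⁷–10⁸ CFU/mL S. aureus intraperitoneally as a lethal systemic challenge. Dosing was oral or intravenous 1 h post-infection at 2.5, 5, 10 and 20 mg/kg, with linezolid as comparator.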

Staphylococcus aureus [31] = experiment: Antibacterial activity against methicillin-sensitive Staphylococcus aureus ATCC 19636 infected in iv dosed systemic infection mouse model administered 1 hr post infection measured after 48 hrs; assay type: functional; conditions: ATCC 19636, iv; in short: as §4
[32] = molecular target: Voltage-gated inwardly rectifying potassium channel KCNH2 (Homo sapiens, UniProt Q12809)
Sequence of Voltage-gated inwardly rectifying potassium channel KCNH2 (Q12809 whole entry): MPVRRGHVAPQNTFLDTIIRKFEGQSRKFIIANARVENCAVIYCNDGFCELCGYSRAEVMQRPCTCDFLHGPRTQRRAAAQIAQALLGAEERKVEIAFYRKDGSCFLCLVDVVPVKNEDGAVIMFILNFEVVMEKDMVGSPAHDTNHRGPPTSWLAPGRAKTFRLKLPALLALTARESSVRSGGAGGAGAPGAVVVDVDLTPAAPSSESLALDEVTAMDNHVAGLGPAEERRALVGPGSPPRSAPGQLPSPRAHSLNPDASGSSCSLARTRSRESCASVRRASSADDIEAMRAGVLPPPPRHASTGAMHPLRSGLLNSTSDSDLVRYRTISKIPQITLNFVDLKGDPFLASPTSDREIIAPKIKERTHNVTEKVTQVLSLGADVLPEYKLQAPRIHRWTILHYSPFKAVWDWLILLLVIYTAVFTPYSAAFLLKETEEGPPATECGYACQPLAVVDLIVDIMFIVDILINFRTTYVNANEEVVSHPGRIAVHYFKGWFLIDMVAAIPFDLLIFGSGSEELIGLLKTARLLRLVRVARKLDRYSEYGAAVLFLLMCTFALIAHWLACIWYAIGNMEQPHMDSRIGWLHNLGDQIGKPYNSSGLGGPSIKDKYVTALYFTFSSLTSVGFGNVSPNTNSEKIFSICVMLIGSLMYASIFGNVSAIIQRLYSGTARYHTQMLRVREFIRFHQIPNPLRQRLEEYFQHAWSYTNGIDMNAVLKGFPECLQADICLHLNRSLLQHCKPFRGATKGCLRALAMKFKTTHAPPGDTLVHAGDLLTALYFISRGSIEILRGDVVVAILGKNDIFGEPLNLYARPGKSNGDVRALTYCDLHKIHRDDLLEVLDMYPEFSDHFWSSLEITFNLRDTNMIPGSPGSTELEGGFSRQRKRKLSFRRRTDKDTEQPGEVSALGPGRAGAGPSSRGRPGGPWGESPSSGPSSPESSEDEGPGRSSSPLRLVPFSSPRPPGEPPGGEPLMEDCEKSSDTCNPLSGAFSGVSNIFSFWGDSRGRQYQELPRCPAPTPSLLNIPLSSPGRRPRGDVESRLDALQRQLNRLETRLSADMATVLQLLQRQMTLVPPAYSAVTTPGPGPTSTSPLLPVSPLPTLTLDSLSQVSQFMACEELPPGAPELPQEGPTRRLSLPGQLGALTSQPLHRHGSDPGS

Compound: O=C1O[C@@H](CO)[C@@H]2COc3cc(-c4ccc(C(O)CO)nc4)ccc3N12 (stereo not given in full)
- MIC (Enterococcus faecalis [1]): 1 µg/mL (≈ 2.79 µM)
- MIC (Staphylococcus aureus [2]): 16 µg/mL (≈ 44.6 µM)
- MIC [3]: 8 µg/mL (≈ 22.3 µM)
- MIC [4]: 0.5 µg/mL (≈ 1.4 µM)
- MIC (Staphylococcus aureus [5]): 0.5 µg/mL (≈ 1.4 µM)
- MIC (Enterococcus faecium): 4 µg/mL (≈ 11.2 µM)
- MIC (Streptococcus pneumoniae): 0.5 µg/mL (≈ 1.4 µM)
- MIC (Staphylococcus aureus [6]): 0.5 µg/mL (≈ 1.4 µM)
- MIC (Staphylococcus aureus [7]): 0.5 µg/mL (≈ 1.4 µM)
- MIC [8]: 0.5 µg/mL (≈ 1.4 µM)
- MIC (Enterococcus faecalis [9]): 4 µg/mL (≈ 11.2 µM)

Compound: CN1C[C@@H](c2ccc(-c3ccc4c(c3)OC[C@H]3[C@H](COP(=O)(O)O)OC(=O)N43)cn2)OC1=O.N=C(N)NCCC[C@H](N)C(=O)O.N=C(N)NCCC[C@H](N)C(=O)O
- Cmax [10]: 170 ng/mL
- bioavailability [11]: 34.8%
- AUC [12]: 1440 ng·h/mL
- half-life [13]: 3.88 h
- AUC [14]: 523 ng·h/mL
- half-life [15]: 9.43 h
- Tmax [16]: 0.38 h
- clearance [17]: 56.2 mL/min/kg

Compound: N=C(N)NCCC[C@H](N)C(=O)O.N=C(N)NCCC[C@H](N)C(=O)O.O=C1OC(COP(=O)(O)O)CN1c1ccc(-c2ccc3c(c2)OC[C@H]2[C@H](CO)OC(=O)N32)cn1 (stereo not given in full)
- bioavailability [18]: 32.6%
- AUC [12]: 1800 ng·h/mL
- half-life [19]: 1.45 h
- Tmax [20]: 0.25 h
- AUC [21]: 914 ng·h/mL
- half-life [15]: 0.26 h
- clearance [17]: 46.3 mL/min/kg
- Cmax [22]: 416 ng/mL

Compound: N#Cc1ccc(-c2ccc3c(c2)OC[C@H]2[C@H](COP(=O)([O-])[O-])OC(=O)N32)cn1.[Na+].[Na+]
- Cmax [10]: 15.2 ng/mL
- half-life [13]: 3.17 h
- AUC [14]: 81.1 ng·h/mL
- Tmax [16]: 1.31 h
- solubility [23]: 15 mg/mL

Compound: O=C1OC(COP(=O)([O-])[O-])CN1c1ccc(-c2ccc3c(c2)OC[C@H]2[C@H](CO)OC(=O)N32)cn1.[Na+].[Na+] (stereo not given in full)
- bioavailability [18]: 19.7%
- AUC [12]: 4000 ng·h/mL
- half-life [19]: 1.61 h
- Tmax [20]: 0.25 h
- AUC [21]: 1230 ng·h/mL
- half-life [15]: 1 h
- clearance [17]: 33.8 mL/min/kg
- Cmax [22]: 650 ng/mL
- solubility [23]: 534 mg/mL

Compound: N#Cc1ccc(-c2ccc3c(c2)OC[C@H]2[C@H](CO)OC(=O)N32)cn1
- MIC (Enterococcus faecalis [1]): 1 µg/mL (≈ 3.09 µM)
- Tmax [24]: 4.5 h
- MIC (Staphylococcus aureus [2]): 4 µg/mL (≈ 12.4 µM)
- Cmax [25]: 3020 ng/mL
- MIC [3]: 4 µg/mL (≈ 12.4 µM)
- MIC [4]: 0.25 µg/mL (≈ 0.773 µM)
- MIC (Staphylococcus aureus [5]): 0.25 µg/mL (≈ 0.773 µM)
- MIC (Enterococcus faecium): 2 µg/mL (≈ 6.19 µM)
- MIC (Streptococcus pneumoniae): 0.25 µg/mL (≈ 0.773 µM)
- AUC [26]: 33400 ng·h/mL
- half-life [27]: 4.69 h
- MIC (Staphylococcus aureus [6]): 0.25 µg/mL (≈ 0.773 µM)
- MIC (Staphylococcus aureus [7]): 0.25 µg/mL (≈ 0.773 µM)
- MIC [8]: 0.125 µg/mL (≈ 0.387 µM)
- MIC (Enterococcus faecalis [9]): 2 µg/mL (≈ 6.19 µM)

Compound: CN1C[C@@H](c2ccc(-c3ccc4c(c3)OC[C@H]3[C@H](COP(=O)([O-])[O-])OC(=O)N43)cn2)OC1=O.[Na+].[Na+]
- Cmax [10]: 524 ng/mL
- ED50 (Staphylococcus aureus [28]): 5 mg/kg
- bioavailability [11]: 52.5%
- AUC [12]: 3160 ng·h/mL
- half-life [13]: 4.61 h
- AUC [14]: 1660 ng·h/mL
- MRT [29]: 1.25 h
- ED50 (Staphylococcus aureus [30]): 6.65 mg/kg
- ED50 (Staphylococcus aureus [31]): 14.2 mg/kg
- half-life [15]: 4.88 h
- Tmax [16]: 0.44 h
- clearance [17]: 40.3 mL/min/kg
- solubility [23]: 227 mg/mL

Compound: CC(=O)NC[C@@H]1OC(=O)N2c3ccc(-c4ccc(C#N)nc4)cc3OC[C@@H]12
- IC50 [32]: 2780 nM
